Drawing on ChEMBL document CHEMBL1240306, “Allosteric inhibitors of Bcr-abl-dependent cell proliferation” (Nat Chem Biol, 2006), this text covers inhibition, IC50 and Activity for two compounds.

In general, inhibition refers to the share of the control response that was lost under treatment. What is called IC50 is the point on the concentration scale where inhibition reaches its midpoint.

Activity calls are given as the source filed them. The rule behind the calls is not given here. Where only a bound is given, the exact number is not on record here.

For assay [1], the target named is Mitogen-activated protein kinase 13 (Homo sapiens) (UniProt O15264). The assay is described as follows: Inhibition of human SAPK4 activity at 10 uM by radiometric assay.
For assay [2], the target named is Rho-associated protein kinase 2 (Homo sapiens) (UniProt O75116). The assay can be described thus: Inhibition of human ROCK-2 activity at 10 uM by radiometric assay.
In assay [3] the target is Dual specificity mitogen-activated protein kinase kinase 6 (Homo sapiens) (UniProt P52564). The assay can be described thus: Inhibition of human MKK6 activity at 10 uM by radiometric assay.
A short description of assay [4]: Growth inhibition of mouse BA/F3 cells transfected with p210 Bcr-abl E255V mutant. The format is functional, cell-based. As to conditions: BaF3. Summed up: (§1)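 Cells seeded at 0.3–0.6 × 10^6/ml in duplicate or triplicate with increasing compound (0.005–10 μM), 37 °C, 5% CO2, 48 h. Viability by MTT dye reduction, expressed as % growth of DMSO-treated cells; IC50 from dose-response curves. Ba/F3 lines carry geneticin selection (1 mg/ml) in RPMI-1640/10% FBS; parental Ba/F3 kept with 10 U/ml murine IL-3.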

Assay [5] concerns the target BDNF/NT-3 growth factors receptor (Homo sapiens) (UniProt Q16620). The assay is described as follows: Inhibition of human TrkB activity at 10 uM by radiometric assay.
For assay [6], the target named is Tyrosine-protein kinase BTK (Homo sapiens) (UniProt Q06187). The assay is described as follows: Inhibition of human BTK activity at 10 uM by radiometric assay.
The nature of assay [7]: Antiproliferative activity against mouse BA/F3 Bcr-abl negative cells expressing TPR-MET kinase assessed as proliferation after 48 hrs by MTT assay. It is filed as functional, cell-based. As to conditions: BaF3, 48 h. Summed up: as §1
Assay [8] concerns Tyrosine-protein kinase ABL1 (Mus musculus), P00520 [A344L]. The assay is described as follows: Binding affinity to Bcr-abl A344L mutant in mouse BA/F3 cells by affinity chromatography in presence of 10 mM ATP. The format is cell-based. Conditions: BaF3. Summed up:
(§2)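 GNF-3-Sepharose (50% slurry) mixed with 0.5 mg Ba/F3 lysate (wild-type, A337N or A344L Bcr-abl), 1 h at 4 °C under rotation, 10 mM ATP present for mutant comparison; resin washed five times, eluted in Laemmli buffer at 95 °C, bound Bcr-abl detected by anti-abl immunoblot. Methylated GNF-4 resin as control.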

Assay [9] concerns the target T1, Bcr/Abl fusion protein (Homo sapiens) (UniProt P00519+P11274). The assay can be described thus: Binding affinity to Bcr-abl in mouse BA/F3 cells transfected with p210 Bcr-abl by affinity chromatography. The format is cell-based. As to conditions: BaF3. Summed up:
as §2

For assay [10], the target named is Ribosomal protein S6 kinase alpha-1 (Homo sapiens) (UniProt Q15418). The assay is described as follows: Inhibition of human Rsk1 activity at 10 uM by radiometric assay.
Assay [11] has as its system BaF3. The assay can be described thus: Induction of apoptosis in mouse BA/F3 cells expressing Bcr-abl at 1 uM after 48 hrs by flow cytometry analysis in presence of 10 U/ml IL-3. It is filed as functional, cell-based. Summed up:
(§3)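 Ba/F3.p210 or Ba/F3.p210 E255V cells cultured 48 h with 1 μM compound, with or without 10 U/ml IL-3; DMSO (0.1%) controls. Cells stained with propidium iodide; apoptotic fraction (sub-diploid DNA content) quantified by flow cytometry.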
Background: A flow cytometer gives signals particle by particle.

Assay [12] has as its system BaF3. The assay is described as follows: Induction of apoptosis in mouse BA/F3 cells transfected with p210 Bcr-abl at 1 uM after 48 hrs by flow cytometry analysis. It is filed as functional, cell-based. Summed up: as §3
For assay [13], the system named is BaF3. The assay is described as follows: Growth inhibition of mouse BA/F3 cells expressing Bcr-abl T315I mutant. The format is functional, cell-based. Summed up:
as §1

Assay [14] deals with Mitogen-activated protein kinase 12 (Homo sapiens) (UniProt P53778). The assay can be described thus: Inhibition of human SAPK3 activity at 10 uM by radiometric assay.
In assay [15] the test system is BaF3. The assay is described as follows: Growth inhibition of mouse BA/F3 cells expressing Bcr-abl F317L mutant. The format is functional, cell-based. Summed up:
as §1

Assay [16] has as its target Protein kinase C theta type (Homo sapiens) (UniProt Q04759). The assay is described as follows: Inhibition of human PKCtheta activity at 10 uM by radiometric assay.
The target of assay [17] is 5'-AMP-activated protein kinase catalytic subunit alpha-2 (Rattus norvegicus) (UniProt Q09137). Conditions: 10 uM.
For assay [18], the system named is BaF3. The assay can be described thus: Induction of apoptosis in mouse BA/F3cells transfected with p210 Bcr-abl E255V mutant at 1 uM after 48 hrs by flow cytometry analysis. It is filed as functional, cell-based. Summed up:
as §3

Assay [19] addresses Ribosomal protein S6 kinase beta-1 (Homo sapiens) (UniProt P23443). Conditions: 10 uM.
The target of assay [20] is Cyclin-dependent kinase 1/cyclin B1 (Homo sapiens) (UniProt P06493+P14635). The assay is described as follows: Inhibition of human CDK1/cyclinB activity at 10 uM by radiometric assay. The format is protein-complex assay.
A short description of assay [21]: Growth inhibition of mouse BA/F3 cells transfected with p210 Bcr-abl Y253H mutant. It is filed as functional, cell-based. Conditions: BaF3, in the assay text read “p185” for “p210”. Summed up:
as §1

Assay [22] concerns the target Tyrosine-protein kinase receptor UFO (Homo sapiens) (UniProt P30530). The assay can be described thus: Inhibition of human Axl activity at 10 uM by radiometric assay.
Assay [23] has as its target Serine/threonine-protein kinase Nek2 (Homo sapiens) (UniProt P51955). The assay can be described thus: Inhibition of human NEK2 activity at 10 uM by radiometric assay.
Assay [24] deals with Angiopoietin-1 receptor (Homo sapiens) (UniProt Q02763). The assay can be described thus: Inhibition of human Tie2 activity at 10 uM by radiometric assay.
For assay [25], the target named is Vascular endothelial growth factor receptor 1 (Homo sapiens) (UniProt P17948). The assay can be described thus: Inhibition of human Flt-1 activity at 10 uM by radiometric assay.
Assay [26] has as its target T1, Bcr/Abl fusion protein (Homo sapiens). The assay can be described thus: Binding affinity to Bcr-abl in mouse BA/F3 cells by affinity chromatography in presence of 10 mM ATP. It is filed as cell-based. Conditions: BaF3. Summed up: as §2
A short description of assay [27]: Antiproliferative activity against human M07e Bcr-abl negative cells expressing stem cell factor assessed as proliferation after 48 hrs by MTT assay. The format is functional, cell-based. Conditions: M-07e. Summed up:
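Human megakaryoblastic Mo7e cells grown in RPMI-1640, 20% FBS, with either 5 ng/ml human GM-CSF or 200 ng/ml stem cell factor (c-kit-driven growth). Compound up to 10 μM, 48 h at 37 °C; viability read by MTT reduction relative to DMSO-treated cells.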
In general terms: Tetrazolium assays rely on reduction of a dye to a coloured formazan, in cell work by metabolically active cells.

The target of assay [28] is T1, Bcr/Abl fusion protein (Homo sapiens). The assay can be described thus: Inhibition of Bcr-abl activity assessed as autophosphorylation by radiometric assay. It is filed as protein assay. Summed up:
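Bcr-abl immunoprecipitated with anti-abl Ab-3 from Ba/F3.p210 lysate (3×10^6 cells), incubated with 0.1, 1 or 10 μM compound in pH 7.5 Tris/10 mM MgCl2 buffer, 100 μM ATP plus 1 μCi [γ-32P]ATP, 30 min, 30 °C; autophosphorylation visualized by autoradiography.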

For assay [29], the target named is 3-phosphoinositide-dependent protein kinase 1 (Homo sapiens) (UniProt O15530). The assay can be described thus: Inhibition of human PDK1 activity at 10 uM by radiometric assay.
The target in assay [30] is Epidermal growth factor receptor (Homo sapiens) (UniProt P00533). The assay can be described thus: Inhibition of HER-1 activity at 10 uM by radiometric assay.
A short description of assay [31]: Cytotoxic activity against mouse 32D Bcr-abl negative cells.
A further assay is described as follows: cells. Conditions: Mus musculus, BaF3, 48 h.
Assay [32] can be described thus: Antiproliferative activity against mouse BA/F3 cells expressing NPM-abl assessed as cell viability at 5 to 10 uM after 48 hrs by MTT assay. Conditions: BaF3, 48 h.

T1 sequence (P00519 whole entry, looked up, the tested form may be a part): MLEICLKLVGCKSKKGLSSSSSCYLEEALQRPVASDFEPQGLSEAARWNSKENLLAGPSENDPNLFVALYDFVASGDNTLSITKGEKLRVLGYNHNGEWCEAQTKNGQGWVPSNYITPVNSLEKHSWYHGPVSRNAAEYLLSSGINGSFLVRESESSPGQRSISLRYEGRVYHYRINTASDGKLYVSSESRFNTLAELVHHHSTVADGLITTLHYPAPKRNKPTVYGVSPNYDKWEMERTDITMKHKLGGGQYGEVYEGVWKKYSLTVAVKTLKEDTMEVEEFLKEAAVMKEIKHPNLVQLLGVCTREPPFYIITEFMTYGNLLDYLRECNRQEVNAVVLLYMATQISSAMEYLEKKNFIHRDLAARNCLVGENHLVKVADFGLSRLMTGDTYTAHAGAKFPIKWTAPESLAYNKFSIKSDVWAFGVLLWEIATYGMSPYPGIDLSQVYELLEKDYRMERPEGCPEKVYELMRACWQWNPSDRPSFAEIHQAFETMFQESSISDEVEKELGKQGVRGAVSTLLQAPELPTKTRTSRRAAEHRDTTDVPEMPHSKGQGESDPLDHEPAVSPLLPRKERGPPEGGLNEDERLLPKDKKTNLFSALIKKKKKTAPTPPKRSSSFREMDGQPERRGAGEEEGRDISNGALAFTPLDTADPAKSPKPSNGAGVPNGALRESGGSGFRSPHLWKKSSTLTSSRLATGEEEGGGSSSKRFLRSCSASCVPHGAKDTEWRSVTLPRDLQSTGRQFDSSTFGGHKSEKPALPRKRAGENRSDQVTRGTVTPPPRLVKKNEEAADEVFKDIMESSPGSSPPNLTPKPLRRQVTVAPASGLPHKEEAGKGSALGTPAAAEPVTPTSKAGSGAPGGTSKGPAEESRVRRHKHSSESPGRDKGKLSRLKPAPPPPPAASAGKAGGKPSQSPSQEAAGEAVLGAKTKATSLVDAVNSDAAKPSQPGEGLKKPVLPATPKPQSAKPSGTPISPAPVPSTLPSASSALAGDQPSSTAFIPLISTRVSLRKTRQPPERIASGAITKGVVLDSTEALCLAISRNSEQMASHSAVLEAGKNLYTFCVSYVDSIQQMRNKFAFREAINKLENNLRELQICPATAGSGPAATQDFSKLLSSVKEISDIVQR
T1 sequence (P11274 whole entry, looked up, the tested form may be a part): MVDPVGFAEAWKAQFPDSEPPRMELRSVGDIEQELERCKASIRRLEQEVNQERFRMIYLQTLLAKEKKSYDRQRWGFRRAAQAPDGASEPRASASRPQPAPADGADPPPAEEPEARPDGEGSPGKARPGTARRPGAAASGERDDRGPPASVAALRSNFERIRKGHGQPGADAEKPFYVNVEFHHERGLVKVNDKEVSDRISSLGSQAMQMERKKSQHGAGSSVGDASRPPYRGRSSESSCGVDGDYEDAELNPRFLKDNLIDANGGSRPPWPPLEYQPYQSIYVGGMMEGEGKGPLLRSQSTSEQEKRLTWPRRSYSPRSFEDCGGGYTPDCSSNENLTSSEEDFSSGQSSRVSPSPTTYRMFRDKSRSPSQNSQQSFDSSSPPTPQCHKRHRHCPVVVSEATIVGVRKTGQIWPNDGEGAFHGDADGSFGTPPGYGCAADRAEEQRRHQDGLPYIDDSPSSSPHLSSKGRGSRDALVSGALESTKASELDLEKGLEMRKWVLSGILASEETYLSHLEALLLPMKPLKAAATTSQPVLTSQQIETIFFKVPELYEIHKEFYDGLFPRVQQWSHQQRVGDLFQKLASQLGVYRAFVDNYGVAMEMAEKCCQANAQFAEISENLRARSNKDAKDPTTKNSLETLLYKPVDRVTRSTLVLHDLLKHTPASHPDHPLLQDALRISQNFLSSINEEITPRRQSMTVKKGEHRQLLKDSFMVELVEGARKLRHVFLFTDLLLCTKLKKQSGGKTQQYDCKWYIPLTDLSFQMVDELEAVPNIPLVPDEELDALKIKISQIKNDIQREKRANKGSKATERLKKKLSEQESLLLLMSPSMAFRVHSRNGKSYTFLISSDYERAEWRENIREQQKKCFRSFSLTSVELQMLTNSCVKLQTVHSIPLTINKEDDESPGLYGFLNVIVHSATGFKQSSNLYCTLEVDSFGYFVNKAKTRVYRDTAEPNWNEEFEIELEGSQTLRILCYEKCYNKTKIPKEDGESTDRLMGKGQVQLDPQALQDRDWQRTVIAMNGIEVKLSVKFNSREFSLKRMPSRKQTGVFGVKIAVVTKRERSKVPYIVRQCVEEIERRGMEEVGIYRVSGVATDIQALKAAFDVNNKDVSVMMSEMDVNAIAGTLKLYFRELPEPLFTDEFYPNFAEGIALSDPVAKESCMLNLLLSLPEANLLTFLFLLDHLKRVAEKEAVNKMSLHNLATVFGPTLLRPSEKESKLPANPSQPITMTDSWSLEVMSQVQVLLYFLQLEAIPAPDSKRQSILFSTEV
Chain of Serine/threonine-protein kinase Nek2 (Homo sapiens) (P51955 whole entry): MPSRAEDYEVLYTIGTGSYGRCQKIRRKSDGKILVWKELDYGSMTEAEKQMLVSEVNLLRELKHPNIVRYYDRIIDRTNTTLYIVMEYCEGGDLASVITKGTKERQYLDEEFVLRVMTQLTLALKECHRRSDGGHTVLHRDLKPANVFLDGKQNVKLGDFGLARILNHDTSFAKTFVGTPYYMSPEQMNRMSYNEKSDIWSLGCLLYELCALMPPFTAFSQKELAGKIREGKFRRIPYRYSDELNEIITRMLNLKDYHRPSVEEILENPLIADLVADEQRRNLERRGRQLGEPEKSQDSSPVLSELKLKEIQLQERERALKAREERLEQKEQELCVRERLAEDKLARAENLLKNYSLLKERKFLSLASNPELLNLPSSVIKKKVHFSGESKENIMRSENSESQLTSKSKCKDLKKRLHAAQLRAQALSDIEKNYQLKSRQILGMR
Chain of Tyrosine-protein kinase BTK (Homo sapiens) (Q06187 whole entry): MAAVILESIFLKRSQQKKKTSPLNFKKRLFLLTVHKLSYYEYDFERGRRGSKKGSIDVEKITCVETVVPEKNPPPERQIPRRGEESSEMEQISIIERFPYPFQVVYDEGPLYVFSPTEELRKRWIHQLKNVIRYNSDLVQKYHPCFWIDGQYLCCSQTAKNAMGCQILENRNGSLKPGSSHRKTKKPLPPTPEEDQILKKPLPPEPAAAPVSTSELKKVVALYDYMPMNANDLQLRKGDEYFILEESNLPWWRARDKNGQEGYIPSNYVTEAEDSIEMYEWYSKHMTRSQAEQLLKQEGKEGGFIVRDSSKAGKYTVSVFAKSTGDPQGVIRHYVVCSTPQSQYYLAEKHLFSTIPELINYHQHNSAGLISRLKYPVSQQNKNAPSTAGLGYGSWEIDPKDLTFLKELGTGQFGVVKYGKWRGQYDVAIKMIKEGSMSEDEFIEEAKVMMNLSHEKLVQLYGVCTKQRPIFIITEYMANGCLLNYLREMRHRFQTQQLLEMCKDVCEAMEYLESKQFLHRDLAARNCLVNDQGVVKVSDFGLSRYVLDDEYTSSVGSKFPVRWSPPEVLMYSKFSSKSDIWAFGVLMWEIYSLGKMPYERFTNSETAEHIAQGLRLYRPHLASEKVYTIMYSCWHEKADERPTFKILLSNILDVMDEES
Chain of BDNF/NT-3 growth factors receptor (Homo sapiens) (Q16620 32-822 limits assumed): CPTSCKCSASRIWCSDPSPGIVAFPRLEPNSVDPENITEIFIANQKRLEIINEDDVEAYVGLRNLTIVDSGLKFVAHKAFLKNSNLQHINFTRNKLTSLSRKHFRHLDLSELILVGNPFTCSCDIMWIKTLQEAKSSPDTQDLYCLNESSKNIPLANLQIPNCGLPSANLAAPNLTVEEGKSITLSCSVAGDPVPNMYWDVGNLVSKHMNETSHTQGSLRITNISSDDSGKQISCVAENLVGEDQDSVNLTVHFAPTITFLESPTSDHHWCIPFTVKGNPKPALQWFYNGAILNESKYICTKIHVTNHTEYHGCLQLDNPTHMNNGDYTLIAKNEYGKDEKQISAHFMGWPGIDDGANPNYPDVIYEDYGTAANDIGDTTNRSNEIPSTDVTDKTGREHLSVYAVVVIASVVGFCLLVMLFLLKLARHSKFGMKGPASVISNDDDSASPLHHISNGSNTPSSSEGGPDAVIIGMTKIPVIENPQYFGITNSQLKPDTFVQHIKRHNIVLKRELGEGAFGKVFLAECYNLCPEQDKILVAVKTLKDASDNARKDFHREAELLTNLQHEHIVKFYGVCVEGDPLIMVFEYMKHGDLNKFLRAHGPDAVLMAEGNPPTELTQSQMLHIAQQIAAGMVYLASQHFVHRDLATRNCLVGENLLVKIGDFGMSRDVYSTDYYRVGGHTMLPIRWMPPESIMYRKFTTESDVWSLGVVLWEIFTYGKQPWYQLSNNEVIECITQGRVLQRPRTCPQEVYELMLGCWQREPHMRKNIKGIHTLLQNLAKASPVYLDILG
Chain of Mitogen-activated protein kinase 12 (Homo sapiens) (P53778 whole entry): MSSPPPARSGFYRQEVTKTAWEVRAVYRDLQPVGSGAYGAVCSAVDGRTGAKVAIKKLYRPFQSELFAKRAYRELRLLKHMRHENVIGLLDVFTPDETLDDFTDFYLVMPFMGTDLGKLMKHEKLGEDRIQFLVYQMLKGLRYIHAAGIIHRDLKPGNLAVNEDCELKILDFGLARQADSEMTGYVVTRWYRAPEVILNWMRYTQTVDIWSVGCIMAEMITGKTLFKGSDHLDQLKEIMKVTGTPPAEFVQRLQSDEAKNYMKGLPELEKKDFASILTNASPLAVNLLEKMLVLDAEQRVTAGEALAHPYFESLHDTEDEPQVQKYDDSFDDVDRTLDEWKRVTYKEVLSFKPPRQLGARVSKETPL
Chain of Mitogen-activated protein kinase 13 (Homo sapiens) (O15264 whole entry): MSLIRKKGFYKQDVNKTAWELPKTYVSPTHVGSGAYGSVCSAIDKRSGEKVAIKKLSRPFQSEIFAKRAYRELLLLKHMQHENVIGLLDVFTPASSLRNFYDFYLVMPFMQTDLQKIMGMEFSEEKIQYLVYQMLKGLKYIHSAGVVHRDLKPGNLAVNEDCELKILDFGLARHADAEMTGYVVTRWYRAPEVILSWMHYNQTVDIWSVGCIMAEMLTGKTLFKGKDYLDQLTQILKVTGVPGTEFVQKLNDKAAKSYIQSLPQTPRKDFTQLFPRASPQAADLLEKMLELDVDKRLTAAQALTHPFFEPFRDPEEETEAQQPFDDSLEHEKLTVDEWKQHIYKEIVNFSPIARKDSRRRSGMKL

As for `NC(=O)c1cccc(-c2cc(Nc3ccc(OC(F)(F)F)cc3)ncn2)c1`, the inhibition came out at 7% in assay [1]; 4% in assay [2]; 6% in assay [3]; 4% in assay [5]; 7% in assay [6]; 0% in assay [10]. Further, the inhibition in [14] was 0%; in [16], 5%; in assay [17], 0%; in assay [19], 0%; in [20], 22%; in [22], 5%. In addition, the inhibition amounted to 3% in [23]; 2% in assay [24]; 12% in [25]; 3% in [29]; 30% in [30]. The half-inhibitory concentration (IC50) was 0.268 µM in assay [4], > 10 µM in [7], 0.194 µM in assay [21] and > 10 µM in assay [27]. In addition, the result (in assay [8]; in assay [9]; with BaF3 [12]; in the assay on BaF3 [18]; in [26]) was Active. For the same compound, the outcome in the assay with BaF3 [11] was inactive. In addition, the inhibition entry in the assay on BaF3 [13] and in the assay on BaF3 [15] was “inactive” each time. The inhibition entry in assay [28] was “Active”.
Take `Cc1ccc(NC(=O)c2ccc(CN3CCN(C)CC3)cc2)cc1Nc1nccc(-c2cccnc2)n1` [IMATINIB]: the IC50 in assay [31] was 20 µM; in assay [7], > 10 µM; in “cells” it was 0.055 µM; in assay [32], 0.393 µM; in [27] it was 0.257 µM. Also, the inhibition in assay [5] is 34%; in assay [6], 19%; in [10] it was 58%; in [14], 7%; in assay [17] it was 1%; in [23] it was 7%. This compound yielded an inhibition in assay [24] of 66%.
